Activity calls are given as the source filed them. The rule behind the calls is not given here.
Experiments:
[1] = target: T1, Melanin-concentrating hormone receptor 1 (Rattus norvegicus, UniProt P97639); test: Antagonist activity at rat MCH1 receptor expressed in HEK293 cells by FLIPR calcium mobility assay; format: functional, cell-based
[2] = target: T1, Melanin-concentrating hormone receptor 1; test: Displacement of [3H]T-226296 from rat recombinant MCH1 receptor
[3] = target: T2, Alpha-1A adrenergic receptor (Homo sapiens, UniProt P35348); test: Displacement of [125I]HEAT from human recombinant adrenergic alpha-1A receptor
T2 sequence (P35348 whole entry): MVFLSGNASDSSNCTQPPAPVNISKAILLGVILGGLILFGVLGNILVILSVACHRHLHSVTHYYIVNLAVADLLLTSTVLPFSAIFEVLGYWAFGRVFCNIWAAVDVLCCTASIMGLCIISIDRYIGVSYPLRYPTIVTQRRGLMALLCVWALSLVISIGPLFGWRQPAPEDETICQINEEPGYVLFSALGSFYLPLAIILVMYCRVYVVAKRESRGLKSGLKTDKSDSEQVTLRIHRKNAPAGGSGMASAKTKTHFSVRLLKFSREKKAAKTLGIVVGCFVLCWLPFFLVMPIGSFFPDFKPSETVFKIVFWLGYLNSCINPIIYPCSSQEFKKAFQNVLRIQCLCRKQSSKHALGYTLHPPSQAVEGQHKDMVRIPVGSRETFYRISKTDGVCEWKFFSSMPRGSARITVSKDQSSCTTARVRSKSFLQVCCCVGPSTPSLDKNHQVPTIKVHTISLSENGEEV

D(2) dopamine receptor = D(2) dopamine receptor (Homo sapiens, UniProt P14416); test: Displacement of [3H]spiperone from human recombinant dopamine D2 receptor
Sequence of D(2) dopamine receptor (P14416 whole entry): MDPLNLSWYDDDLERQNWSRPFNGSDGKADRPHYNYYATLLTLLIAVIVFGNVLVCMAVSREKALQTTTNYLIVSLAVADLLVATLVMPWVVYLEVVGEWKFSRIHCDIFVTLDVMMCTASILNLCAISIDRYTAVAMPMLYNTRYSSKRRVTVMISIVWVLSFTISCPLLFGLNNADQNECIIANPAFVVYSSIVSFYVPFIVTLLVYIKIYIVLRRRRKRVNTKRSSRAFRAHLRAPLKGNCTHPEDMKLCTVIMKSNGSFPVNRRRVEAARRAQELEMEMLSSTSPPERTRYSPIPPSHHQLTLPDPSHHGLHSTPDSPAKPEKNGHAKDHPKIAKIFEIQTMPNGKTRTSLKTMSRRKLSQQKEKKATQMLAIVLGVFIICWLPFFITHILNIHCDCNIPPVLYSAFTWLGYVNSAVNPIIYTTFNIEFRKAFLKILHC

[4] = Blood clearance in rat at 2 mg/kg, po and 1 mg/kg iv; format: ADME, organism-based; details: whole blood
[5] = Plasma clearance in rat at 2 mg/kg, po and 1 mg/kg iv; format: ADME, organism-based
[6] = Half life in rat at 2 mg/kg, po and 1 mg/kg iv; format: ADME, organism-based; details: in vivo
[7] = Drug level in brain at 10 mg/kg, po after 4 hrs; format: ADME, organism-based; set-up: dose 10 mg/kg, route oral; details: rat, read-out: Drug uptake
How it was run: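 Separate rat experiment: single 10 mg/kg oral dose, brain and plasma exposures measured 4 h after dosing (n = 2); brain level expressed in ng/g, also as brain/plasma ratio.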

[8] = Volume of distribution at steady state in rat; format: ADME, organism-based; details: in vivo, read-out: Vss
[9] = Ratio of drug level in brain to plasma in rat at 10 mg/kg, po; format: ADME, organism-based; set-up: dose 10 mg/kg, route oral
How it was run: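 Rats received a single oral dose in a study separate from the main PK study. Brain and plasma concentrations were measured 4 h after dosing (n = 2), and the ratio was taken as brain level over plasma level. The limit of quantitation was 2 ng/mL for plasma and 2 ng/g for brain.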

Rattus norvegicus [10] = test: Inhibition of MCH-stimulated water intake in rat at 10 mg/kg, po; format: functional, organism-based; set-up: dose 10 mg/kg
Rattus norvegicus [11] = test: Inhibition of MCH-stimulated water intake in rat at 1 mg/kg, po; format: functional, organism-based; set-up: dose 1 mg/kg
Rattus norvegicus [12] = test: Inhibition of MCH-stimulated water intake in rat at 2.5 mg/kg, po; format: functional, organism-based; set-up: dose 2.5 mg/kg
[13] = Bioavailability in rat at 2 mg/kg, po and 1 mg/kg iv; format: ADME, organism-based; details: in vivo
Rattus norvegicus [14] = test: Anxiolytic activity in rat assessed as social interaction time at 0.3 mg/kg, po after 1 hr relative to control

T1 sequence (P97639 whole entry): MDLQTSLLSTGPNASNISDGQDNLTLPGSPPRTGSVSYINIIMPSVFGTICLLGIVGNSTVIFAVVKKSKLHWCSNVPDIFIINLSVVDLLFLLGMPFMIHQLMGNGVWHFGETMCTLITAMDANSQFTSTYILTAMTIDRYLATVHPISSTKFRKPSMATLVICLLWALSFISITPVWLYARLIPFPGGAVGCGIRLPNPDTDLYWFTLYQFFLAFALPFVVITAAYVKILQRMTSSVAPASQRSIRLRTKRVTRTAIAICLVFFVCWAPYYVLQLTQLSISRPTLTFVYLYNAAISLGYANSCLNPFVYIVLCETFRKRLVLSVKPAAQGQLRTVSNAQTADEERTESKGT

IC50 [1] | Ki [2] | Ki (D(2) dopamine receptor) | SMILES | also measured
2400 nM | – | – | CC(=O)Nc1cccc(C2CCN(CCCC(=O)c3ccc(C)cc3)CC2)c1 | –
360 nM | 27 nM | 400 nM | Cc1ccc(C2CCN(Cc3ccc(Oc4ccc(F)c(F)c4)cc3)CC2)cc1NC(=O)C(C)C | Ki [3]: 1010 nM
– | 200 nM | – | O=C(CCCN1CCC(c2cccc(NC(=O)C3CCCCC3)c2)CC1)c1ccc(Cl)cc1 | –
1400 nM | 140 nM | – | CC(C)C(=O)Nc1cccc(C2CCN(Cc3cccc(Oc4cc(Cl)cc(Cl)c4)c3)CC2)c1 | –
– | 540 nM | – | CC(C)C(=O)Nc1cccc(C2CCN(Cc3cccc(Oc4ccc(C(C)(C)C)cc4)c3)CC2)c1 | –
230 nM | – | 7400 nM | Cc1ccc(NC(=O)C(C)C)cc1C1CCN(Cc2ccc(Oc3ccc(F)c(F)c3)cc2)CC1 | clearance [4]: 55 mL/min/kg; Ki [3]: 180 nM; clearance [5]: 70 mL/min/kg; half-life [6]: 5.2 h; concentration at 4 h [7]: 184 ng/g; Vd [8]: 29 L/kg; Kp [9]: 2.3; Activity (Rattus norvegicus [10]): Active; Activity (Rattus norvegicus [11]): Active; Activity (Rattus norvegicus [12]): Active; bioavailability [13]: 59%; Time (Rattus norvegicus [14]): 81 s
– | – | 2800 nM | COCC1=C(C(=O)OC)[C@H](c2ccc(F)c(F)c2)N(C(=O)NCCCN2CCC(c3cccc(NC(C)=O)c3)CC2)C(=O)N1 [SNAP-7941] | Ki [3]: 40 nM
320 nM | 10 nM | 120 nM | CC(C)C(=O)Nc1cccc(C2CCN(Cc3ccc(Oc4ccccc4)cc3)CC2)c1 | –
– | – | 1300 nM | Cc1ccc(Oc2cccc(CN3CCC(c4cccc(NC(=O)C(C)C)c4)CC3)c2)cc1 | –
– | – | 470 nM | CC(C)C(=O)Nc1cccc(C2CCN(Cc3ccc(Oc4ccc(F)c(F)c4)cc3)CC2)c1 | Ki [3]: 200 nM
570 nM | 70 nM | 1400 nM | CC(=O)Nc1cccc(C2CCN(CCCC(=O)c3ccc(Cl)cc3)CC2)c1 | –
1300 nM | 100 nM | – | CC(=O)Nc1cccc(C2CCN(CCCC(=O)c3ccc(C)c(C)c3)CC2)c1 | –
2600 nM | 18 nM | – | CC(C)C(=O)Nc1cccc(C2CCN(Cc3cccc(Oc4ccc(Cl)c(Cl)c4)c3)CC2)c1 | –
2700 nM | 350 nM | – | CC(=O)Nc1cccc(C2CCN(CCCC(=O)c3ccccc3)CC2)c1 | –
– | – | 1000 nM | COc1ccc(Oc2cccc(CN3CCC(c4cccc(NC(=O)C(C)C)c4)CC3)c2)cc1 | –
5400 nM | – | – | CC(C)C(=O)Nc1cccc(C2CCN(Cc3cccc(Oc4cccc(C(F)(F)F)c4)c3)CC2)c1 | –
710 nM | 8.2 nM | 2900 nM | CC(C)C(=O)Nc1cccc(C2CCN(Cc3ccc(Oc4ccc(Cl)c(Cl)c4)cc3)CC2)c1 | Ki [3]: 34000 nM
2000 nM | 23 nM | – | CC(C)C(=O)Nc1cccc(C2CCN(Cc3cccc(Oc4ccc(Cl)cc4)c3)CC2)c1 | –
720 nM | – | 1400 nM | COc1ccc(Oc2ccc(CN3CCC(c4cccc(NC(=O)C(C)C)c4)CC3)cc2)cc1 | –
– | – | 780 nM | O=C(Cc1ccccc1)Nc1cccc(C2CCN(CCCC(=O)c3ccc(Cl)cc3)CC2)c1 | –
> 10000 nM | 490 nM | – | CC(=O)Nc1cccc(C2CCN(CCCC(=O)c3ccc(Oc4ccccc4)cc3)CC2)c1 | –
350 nM | 5.3 nM | 110 nM | CC(C)C(=O)Nc1cccc(C2CCN(Cc3ccc(Oc4ccc(Cl)cc4)cc3)CC2)c1 | –
72 nM | 5 nM | 610 nM | CC(C)C(=O)Nc1cccc(C2CCN(CCCC(=O)c3ccc(Cl)cc3)CC2)c1 | –

SMILES | IC50 [1] | Ki [2] | Ki (D(2) dopamine receptor) | also measured
O=C(CCCN1CCC(O)(c2ccc(Cl)cc2)CC1)c1ccc(Cl)cc1 [CHLOROHALOPERIDOL] | – | 350 nM | 190 nM | Ki [3]: 150 nM
